From ChEMBL document CHEMBL5674876, “Epigenetic Activation of Pro-angiogenic Signaling Pathways in Human Endothelial Progenitors Increases Vasculogenesis” (Stem Cell Reports, 2017)
Calls of active or inactive are those of the source.

What was measured:
HUVEC [1] = assay: Effect on pro-angiogenic property in human umbilical cord derived endothelial colony forming cells assessed as cell migration treated for 10 hrs measured by crystal violet staining analysis based gap closure assay; format: functional; conditions: dose 2.5-20 nM
HUVEC [2] = assay: Effect on pro-angiogenic property in human umbilical cord derived endothelial colony forming cells assessed as formation of capillary network on matrigel at 2.5 to 500 nM; format: functional, cell-based; conditions: dose 2.5-500 nM
In short: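 Drug- or vehicle-pretreated ECFCs seeded at 5,000 cells/well on phenol-red-free growth-factor-reduced Matrigel in duplicate; after 24 hr stained with 5 μg/mL calcein 5 min at 37°C, imaged at 2.5×. Total tube length expressed as percentage of vehicle control ±SEM, three independent experiments.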

HUVEC [3] = assay: Effect on pro-angiogenic property in human umbilical cord derived endothelial colony forming cells assessed as increase in DLL1 level by qRT-PCR analysis; format: functional, cell-based
HUVEC [4] = assay: Effect on pro-angiogenic property in human umbilical cord derived endothelial colony forming cells assessed as increase in SHH level by qRT-PCR analysis; format: functional, cell-based

Measured: Activity

Cc1[nH]c2ccccc2c1CCNCc1ccc(/C=C/C(=O)NO)cc1
active: HUVEC [1] Dose-Dependent Effect | HUVEC [2] Dose-Dependent Effect | HUVEC [3] | HUVEC [4]
